Results published in ChEMBL document CHEMBL1944580, “Synthesis of novel sulfonamide-1,2,4-triazoles, 1,3,4-thiadiazoles and 1,3,4-oxadiazoles, as potential antibacterial and antifungal agents. Biological evaluation and conformational analysis studies” (2012).
In brackets after ≈: the same amount, converted by molar mass.

These compounds were tested on Micrococcus flavus (assay: Antibacterial activity against Micrococcus flavus ATCC 10240 treated for 24 hrs followed by sub-cultivated for 72 hrs by micro dilution method). Conditions: not given.
Format: functional
Method in brief: (§1)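 2 µl from each well was serially subcultured into 100 µl fresh broth per well and incubated a further 72 h. MBC is the lowest concentration with no visible growth, taken as 99.5% killing of the original inoculum. Streptomycin and ampicillin were the positive controls.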

Row | SMILES | MBC
1 | CCCCNc1nnc(Cc2cc(OC)c(OC)cc2S(=O)(=O)N(C)C)o1 | 500 µM (≈ 199 µg/mL)

Each compound was assayed on Salmonella typhimurium (assay: Antibacterial activity against Salmonella Typhimurium ATCC 13311 treated for 24 hrs followed by sub-cultivated for 72 hrs by micro dilution method). Conditions: Salmonella enterica.
Format: functional, Salmonella enterica subsp. enterica serovar Typhimurium
Method in brief: as §1

Row | SMILES | MBC
2 | CCCCNc1nnc(Cc2cc(OC)c(OC)cc2S(=O)(=O)N(C)C)o1 | 250 µM (≈ 99.6 µg/mL)

Each compound was assayed on Fulvia fulva (assay: Antifungal activity against Fulvia fulva treated for 72 hrs followed by sub-cultivated for 5 days by serial dilution method). Conditions: not given.
Format: functional
Method in brief: (§2)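 MFC obtained after the 72 h, 28 °C malt-broth microdilution (spore inoculum about 1.0 × 10^5 per well, compounds from 1 mg/ml DMSO). 2 µl was serially subcultured into 100 µl broth per well and incubated a further 5 days at 28 °C. MFC is the lowest concentration with no visible growth, taken as 99.5% killing of the original inoculum.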

Row | SMILES | MFC
3 | CCCCNc1nnc(Cc2cc(OC)c(OC)cc2S(=O)(=O)N(C)C)o1 | 250 µM (≈ 99.6 µg/mL)

The compounds below were run on Listeria monocytogenes (assay: Antibacterial activity against Listeria monocytogenes NCTC 7973 treated for 24 hrs followed by sub-cultivated for 72 hrs by micro dilution method). Conditions: not given.
Format: functional
Method in brief: as §1

Row | SMILES | MBC
4 | CCCCNc1nnc(Cc2cc(OC)c(OC)cc2S(=O)(=O)N(C)C)o1 | 750 µM (≈ 299 µg/mL)

The compounds below were run on Salmonella typhimurium (assay: Antibacterial activity against Salmonella Typhimurium ATCC 13311 after 24 hrs by micro dilution method). Conditions: Salmonella enterica, ATCC 13311, 24 h.
Format: functional, Salmonella enterica subsp. enterica serovar Typhimurium
Method in brief: (§3)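 Microdilution MIC in 96-well plates. Bacterial suspensions adjusted in sterile saline to 1.0 × 10^5 CFU/ml, giving 1.0 × 10^4 cfu per well in LB broth. Compounds tested at up to 1 mg/ml. Plates incubated 24 h. MIC taken as the lowest concentration with no visible growth under a binocular microscope. OD at 655 nm was also read against a blank and the positive control. Streptomycin and ampicillin were the positive controls.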

Row | SMILES | MIC
5 | CCCCNc1nnc(Cc2cc(OC)c(OC)cc2S(=O)(=O)N(C)C)o1 | 130 µM (≈ 51.8 µg/mL)

Each compound was assayed on Bacillus cereus (assay: Antibacterial activity against Bacillus cereus clinical isolate treated for 24 hrs followed by sub-cultivated for 72 hrs by micro dilution method). Conditions: not given.
Format: functional
Method in brief: as §1

Row | SMILES | MBC
6 | CCCCNc1nnc(Cc2cc(OC)c(OC)cc2S(=O)(=O)N(C)C)o1 | 250 µM (≈ 99.6 µg/mL)

The compounds below were run on Fulvia fulva (assay: Antifungal activity against Fulvia fulva after 72 hrs by serial dilution method). Conditions: not given.
Format: functional
Method in brief: (§4)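 Modified microdilution MIC. Spores were washed from malt agar cultures with sterile 0.85% saline containing 0.1% Tween 80 and adjusted to about 1.0 × 10^5 per 100 µl well in malt broth. Compounds were dissolved in DMSO (1 mg/ml). Plates incubated 72 h at 28 °C. MIC is the lowest concentration with no visible growth under a binocular microscope. Bifonazole and ketoconazole were the references.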

Row | SMILES | MIC
7 | CCCCNc1nnc(Cc2cc(OC)c(OC)cc2S(=O)(=O)N(C)C)o1 | 130 µM (≈ 51.8 µg/mL)

What follows are compounds tested on Pseudomonas aeruginosa (assay: Antibacterial activity against Pseudomonas aeruginosa ATCC 27853 treated for 24 hrs followed by sub-cultivated for 72 hrs by micro dilution method). Conditions: not given.
Format: functional
Method in brief: as §1

Row | SMILES | MBC
8 | CCCCNc1nnc(Cc2cc(OC)c(OC)cc2S(=O)(=O)N(C)C)o1 | 250 µM (≈ 99.6 µg/mL)

What follows are compounds tested on Pseudomonas aeruginosa (assay: Antibacterial activity against Pseudomonas aeruginosa ATCC 27853 after 24 hrs by micro dilution method). Conditions: ATCC 27853, 24 h.
Format: functional
Method in brief: as §3

Row | SMILES | MIC
9 | CCCCNc1nnc(Cc2cc(OC)c(OC)cc2S(=O)(=O)N(C)C)o1 | 130 µM (≈ 51.8 µg/mL)

The compounds below were run on Escherichia coli (assay: Antibacterial activity against Escherichia coli ATCC 35210 after 24 hrs by micro dilution method). Conditions: ATCC 35210, 24 h.
Format: functional
Method in brief: as §3

Row | SMILES | MIC
10 | CCCCNc1nnc(Cc2cc(OC)c(OC)cc2S(=O)(=O)N(C)C)o1 | 630 µM (≈ 251 µg/mL)

Each compound was assayed on Aspergillus versicolor (assay: Antifungal activity against Aspergillus versicolor ATCC 11730 treated for 72 hrs followed by sub-cultivated for 5 days by serial dilution method). Conditions: not given.
Format: functional
Method in brief: as §2

Row | SMILES | MFC
11 | CCCCNc1nnc(Cc2cc(OC)c(OC)cc2S(=O)(=O)N(C)C)o1 | 750 µM (≈ 299 µg/mL)

The compounds below were run on Trichoderma viride (assay: Antifungal activity against Trichoderma viride IAM 5061 treated for 72 hrs followed by sub-cultivated for 5 days by serial dilution method). Conditions: not given.
Format: functional
Method in brief: as §2

Row | SMILES | MFC
12 | CCCCNc1nnc(Cc2cc(OC)c(OC)cc2S(=O)(=O)N(C)C)o1 | 130 µM (≈ 51.8 µg/mL)

The compounds below were run on Aspergillus niger (assay: Antifungal activity against Aspergillus niger ATCC 6275 treated for 72 hrs followed by sub-cultivated for 5 days by serial dilution method). Conditions: not given.
Format: functional
Method in brief: as §2

Row | SMILES | MFC
13 | CCCCNc1nnc(Cc2cc(OC)c(OC)cc2S(=O)(=O)N(C)C)o1 | 750 µM (≈ 299 µg/mL)

What follows are compounds tested on Aspergillus niger (assay: Antifungal activity against Aspergillus niger ATCC 6275 after 72 hrs by serial dilution method). Conditions: ATCC 6275, 72 h.
Format: functional
Method in brief: as §4

Row | SMILES | MIC
14 | CCCCNc1nnc(Cc2cc(OC)c(OC)cc2S(=O)(=O)N(C)C)o1 | 250 µM (≈ 99.6 µg/mL)

These compounds were tested on Enterobacter cloacae (assay: Antibacterial activity against Enterobacter cloacae human isolate after 24 hrs by micro dilution method). Conditions: not given.
Format: functional
Method in brief: as §3

Row | SMILES | MIC
15 | CCCCNc1nnc(Cc2cc(OC)c(OC)cc2S(=O)(=O)N(C)C)o1 | 630 µM (≈ 251 µg/mL)

What follows are compounds tested on Staphylococcus aureus (assay: Antibacterial activity against Staphylococcus aureus ATCC 6538 treated for 24 hrs followed by sub-cultivated for 72 hrs by micro dilution method). Conditions: not given.
Format: functional
Method in brief: as §1

Row | SMILES | MBC
16 | CCCCNc1nnc(Cc2cc(OC)c(OC)cc2S(=O)(=O)N(C)C)o1 | 380 µM (≈ 151 µg/mL)

These compounds were tested on Aspergillus flavus (assay: Antifungal activity against Aspergillus flavus ATCC 9643 treated for 72 hrs followed by sub-cultivated for 5 days by serial dilution method). Conditions: not given.
Format: functional
Method in brief: as §2

Row | SMILES | MFC
17 | CCCCNc1nnc(Cc2cc(OC)c(OC)cc2S(=O)(=O)N(C)C)o1 | 750 µM (≈ 299 µg/mL)

These compounds were tested on Penicillium ochrochloron (assay: Antifungal activity against Penicillium ochrochloron ATCC 9112 after 72 hrs by serial dilution method). Conditions: ATCC 9112, 72 h.
Format: functional
Method in brief: as §4

Row | SMILES | MIC
18 | CCCCNc1nnc(Cc2cc(OC)c(OC)cc2S(=O)(=O)N(C)C)o1 | 250 µM (≈ 99.6 µg/mL)

What follows are compounds tested on Aspergillus fumigatus (assay: Antifungal activity against Aspergillus fumigatus human isolate treated for 72 hrs followed by sub-cultivated for 5 days by serial dilution method). Conditions: not given.
Format: functional
Method in brief: as §2

Row | SMILES | MFC
19 | CCCCNc1nnc(Cc2cc(OC)c(OC)cc2S(=O)(=O)N(C)C)o1 | 250 µM (≈ 99.6 µg/mL)

What follows are compounds tested on Aspergillus versicolor (assay: Antifungal activity against Aspergillus versicolor ATCC 11730 after 72 hrs by serial dilution method). Conditions: ATCC 11730, 72 h.
Format: functional
Method in brief: as §4

Row | SMILES | MIC
20 | CCCCNc1nnc(Cc2cc(OC)c(OC)cc2S(=O)(=O)N(C)C)o1 | 250 µM (≈ 99.6 µg/mL)

What follows are compounds tested on Micrococcus flavus (assay: Antibacterial activity against Micrococcus flavus ATCC 10240 after 24 hrs by micro dilution method). Conditions: ATCC 10240, 24 h.
Format: functional
Method in brief: as §3

Row | SMILES | MIC
21 | CCCCNc1nnc(Cc2cc(OC)c(OC)cc2S(=O)(=O)N(C)C)o1 | 250 µM (≈ 99.6 µg/mL)

These compounds were tested on Penicillium ochrochloron (assay: Antifungal activity against Penicillium ochrochloron ATCC 9112 treated for 72 hrs followed by sub-cultivated for 5 days by serial dilution method). Conditions: not given.
Format: functional
Method in brief: as §2

Row | SMILES | MFC
22 | CCCCNc1nnc(Cc2cc(OC)c(OC)cc2S(=O)(=O)N(C)C)o1 | 750 µM (≈ 299 µg/mL)

The compounds below were run on Escherichia coli (assay: Antibacterial activity against Escherichia coli ATCC 35210 treated for 24 hrs followed by sub-cultivated for 72 hrs by micro dilution method). Conditions: not given.
Format: functional
Method in brief: as §1

Row | SMILES | MBC
23 | CCCCNc1nnc(Cc2cc(OC)c(OC)cc2S(=O)(=O)N(C)C)o1 | 630 µM (≈ 251 µg/mL)

What follows are compounds tested on Bacillus cereus (assay: Antibacterial activity against Bacillus cereus clinical isolate after 24 hrs by micro dilution method). Conditions: not given.
Format: functional
Method in brief: as §3

Row | SMILES | MIC
24 | CCCCNc1nnc(Cc2cc(OC)c(OC)cc2S(=O)(=O)N(C)C)o1 | 250 µM (≈ 99.6 µg/mL)

These compounds were tested on Talaromyces funiculosus (assay: Antifungal activity against Penicillium funiculosum ATCC 36839 after 72 hrs by serial dilution method). Conditions: ATCC 36839, 72 h.
Format: functional
Method in brief: as §4

Row | SMILES | MIC
25 | CCCCNc1nnc(Cc2cc(OC)c(OC)cc2S(=O)(=O)N(C)C)o1 | 250 µM (≈ 99.6 µg/mL)

The compounds below were run on Trichoderma viride (assay: Antifungal activity against Trichoderma viride IAM 5061 after 72 hrs by serial dilution method). Conditions: IAM 5061, 72 h.
Format: functional
Method in brief: as §4

Row | SMILES | MIC
26 | CCCCNc1nnc(Cc2cc(OC)c(OC)cc2S(=O)(=O)N(C)C)o1 | 130 µM (≈ 51.8 µg/mL)

What follows are compounds tested on Talaromyces funiculosus (assay: Antifungal activity against Penicillium funiculosum ATCC 36839 treated for 72 hrs followed by sub-cultivated for 5 days by serial dilution method). Conditions: not given.
Format: functional
Method in brief: as §2

Row | SMILES | MFC
27 | CCCCNc1nnc(Cc2cc(OC)c(OC)cc2S(=O)(=O)N(C)C)o1 | 500 µM (≈ 199 µg/mL)

The compounds below were run on Enterobacter cloacae (assay: Antibacterial activity against Enterobacter cloacae human isolate treated for 24 hrs followed by sub-cultivated for 72 hrs by micro dilution method). Conditions: not given.
Format: functional
Method in brief: as §1

Row | SMILES | MBC
28 | CCCCNc1nnc(Cc2cc(OC)c(OC)cc2S(=O)(=O)N(C)C)o1 | 750 µM (≈ 299 µg/mL)

Each compound was assayed on Listeria monocytogenes (assay: Antibacterial activity against Listeria monocytogenes NCTC 7973 after 24 hrs by micro dilution method). Conditions: NCTC 7973, 24 h.
Format: functional
Method in brief: as §3

Row | SMILES | MIC
29 | CCCCNc1nnc(Cc2cc(OC)c(OC)cc2S(=O)(=O)N(C)C)o1 | 250 µM (≈ 99.6 µg/mL)

The compounds below were run on Aspergillus fumigatus (assay: Antifungal activity against Aspergillus fumigatus human isolate after 72 hrs by serial dilution method). Conditions: not given.
Format: functional
Method in brief: as §4

Row | SMILES | MIC
30 | CCCCNc1nnc(Cc2cc(OC)c(OC)cc2S(=O)(=O)N(C)C)o1 | 130 µM (≈ 51.8 µg/mL)

What follows are compounds tested on Aspergillus flavus (assay: Antifungal activity against Aspergillus flavus ATCC 9643 after 72 hrs by serial dilution method). Conditions: ATCC 9643, 72 h.
Format: functional
Method in brief: as §4

Row | SMILES | MIC
31 | CCCCNc1nnc(Cc2cc(OC)c(OC)cc2S(=O)(=O)N(C)C)o1 | 250 µM (≈ 99.6 µg/mL)

Each compound was assayed on Staphylococcus aureus (assay: Antibacterial activity against Staphylococcus aureus ATCC 6538 after 24 hrs by micro dilution method). Conditions: ATCC 6538, 24 h.
Format: functional
Method in brief: as §3

Row | SMILES | MIC
32 | CCCCNc1nnc(Cc2cc(OC)c(OC)cc2S(=O)(=O)N(C)C)o1 | 250 µM (≈ 99.6 µg/mL)
